Most compounds without a hit are left out; they make up all but 2.4% or so of the library.
MEX-5 binding: MEX-5 zinc finger RNA-binding disruptors – biochemical, C. elegans, fluorescence polarization, MLPCN library, primary screen; 300,000 compounds, 0.38% hits; Zinc finger protein mex-5 (Caenorhabditis elegans), Q9XUB2; MEX-5/FITC-TCR2 RNA binding; stronger effect = lower value; activity score (negative = inhibition of binding), % at 10 µM;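 active = inhibition past about -25% in most replicates, and total fluorescence under double the plate's negative control median, limit read from the data; inconclusive = replicates evenly split on the limit, or fluorescence at least double controls; inactive = too little inhibition in most replicates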
Target sequence (Q9XUB2 whole entry, looked up): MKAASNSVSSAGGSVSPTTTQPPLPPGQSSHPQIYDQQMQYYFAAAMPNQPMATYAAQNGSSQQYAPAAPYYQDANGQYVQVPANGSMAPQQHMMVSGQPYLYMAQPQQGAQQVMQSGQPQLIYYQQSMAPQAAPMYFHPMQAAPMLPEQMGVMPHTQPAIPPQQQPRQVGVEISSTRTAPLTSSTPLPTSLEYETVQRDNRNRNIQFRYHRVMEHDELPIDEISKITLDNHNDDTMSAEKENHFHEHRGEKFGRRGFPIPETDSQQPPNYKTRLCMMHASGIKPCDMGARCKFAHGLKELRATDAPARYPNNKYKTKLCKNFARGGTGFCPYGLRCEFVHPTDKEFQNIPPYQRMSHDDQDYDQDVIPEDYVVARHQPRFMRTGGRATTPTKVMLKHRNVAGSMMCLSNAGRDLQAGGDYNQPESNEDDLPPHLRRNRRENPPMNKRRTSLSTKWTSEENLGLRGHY
Runt-CBFb FRET: inhibitors of RUNX1 Runt–CBFb binding, primary screen, biochemical, FRET, Cerulean-Runt, Venus-CBFb, uHTS; Runt-related transcription factor 1 (Homo sapiens) + Core-binding factor subunit beta …; Cerulean-Runt/Venus-CBFb FRET ratio 530/480, 1 h; inhibition, % at 20 µM; 220,000 compounds, 0.46% hits;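 active = inhibition over about 50% at 20 µM in the single-dose screen, limit read from the data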
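Schedule: protein complex preformed 1 h, compound exposure 1 h, room temperature, dark; test system: Cerulean-labeled Runt domain protein; amount: 100 nM per protein; buffer or medium: Tris 50 mM pH 7.5, KCl, K2SO4, 0.01% BSA; read-out: loss of energy transfer signal; detection: FRET fluorescence; controls: 5 µM unlabeled CBFb as full-inhibition high control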
EBV gp42 block: Epstein-Barr virus gp42 inhibitors, primary screen, biochemical, uHTS, fluorescence polarization; Glycoprotein 42 (Epstein-Barr virus (strain AG876)), Q1HVG2; Fluorescence polarization binding assay, mP read-out; inhibition, % (tested at 21.74 µM); 220,000 compounds, 0.42% hits; AID 1085, 2008; in the data active = inhibition above about 50%
Target sequence (Q1HVG2 whole entry, looked up): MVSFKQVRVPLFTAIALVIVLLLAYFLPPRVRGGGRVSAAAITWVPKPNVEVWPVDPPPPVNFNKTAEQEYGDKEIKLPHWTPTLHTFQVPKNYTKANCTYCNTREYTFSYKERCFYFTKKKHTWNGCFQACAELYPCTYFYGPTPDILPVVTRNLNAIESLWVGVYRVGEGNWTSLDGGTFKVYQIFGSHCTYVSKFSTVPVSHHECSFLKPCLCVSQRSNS
Runt-SMMHC FRET: inhibitors of RUNX1 Runt–CBFb-SMMHC binding, primary screen, biochemical, FRET, Cerulean-Runt, Venus-CBFb-SMMHC, uHTS. 220,000 compounds, 0.74% hits. Cerulean-Runt/Venus-CBFb-SMMHC FRET ratio 530/480, 1 h. Runt-related transcription factor 1 (Homo sapiens) + Core-binding factor subunit beta …. inhibition, % at 20 µM;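 active = mean inhibition across duplicate retests at 20 µM reaching about 50%, limit read from the data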;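 also: inhibitors lower the FRET ratio by blocking Runt binding to CBFb-SMMHC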
LANA-H2B inh: blockers of LANA interaction with H2A/H2B – biochemical, FP readout, HTS, primary screen; 320,000 compounds, 0.6% hits; inhibition, % (test concentration not listed); AID 2629, 2010; cell-free LANA-H2A/H2B peptide, fluorescence polarization; Protein LANA1 (Human herpesvirus 8 type P (isolate GK18)), Q9QR71; in the data active = inhibition mostly above about 10%, no sharp cut-off; inactive = mostly below about 6.7%
RanGTP-Impb inh: inhibitors of RanGTP-importin-beta interaction, primary screen, biochemical, FRET, CFP-Ran, YFP-importin-beta, homogeneous; cell-free CFP-Ran/YFP-importin-beta FRET ratio; inhibition, % (no concentration beside the values); 300,000 compounds, 1.1% hits;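 active = more than half of the replicate wells show a fall in the fluorescence ratio signal beyond about 16%, limit read from the data, passing the limit was not always enough; inconclusive = exactly half of the replicate wells pass the set limit; inactive = fewer than half of replicates pass the limit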
YIC counter: YIC intramolecular FRET probe signal interference, dose response, counter-screen for RanGTP-importin-beta inhibitor project, biochemical, fluorescence FRET; shares compounds with RanGTP-Impb inh; Purified YIC probe, intramolecular FRET ratio YFP/CFP; IC50, µM; 1,000 compounds, 40% hits; AID 435026, 2010;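 active = fitted half-maximal inhibitory concentration no more than tenfold above the top dose tested; inconclusive = flat fit with 30 to 70% activity, or poor fit; inactive = half-maximal concentration beyond tenfold above the top dose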
Of the large screens only hits and unclear results are named; the others gave an inactive call (follow-up assays come after a bar, where shown).

O=C1CSC(c2ccccc2F)N1 (configuration not stated)	none
COC(=O)C1=CN(Cc2cccs2)C=C(C(=O)OC)C1c1ccc(OC)cc1OC	Runt-CBFb FRET 105, Runt-SMMHC FRET 91, RanGTP-Impb inh 40 | YIC counter 7
O=C(NCc1ccco1)c1cnn2c1NC(c1ccccc1)CC2C(F)(F)F (configuration not stated)	none
COc1cccc(-c2nc3ccccc3s2)c1O	none
COC(=O)c1ccccc1NCc1cc(=O)oc2cc(O)c(O)cc12	MEX-5 binding -28, RanGTP-Impb inh 20 (no result: Runt-CBFb FRET, EBV gp42 block, Runt-SMMHC FRET) | YIC counter 4.5
COc1cc2nc(CSc3nc(-c4ccc(F)cc4)cs3)[nH]c(=O)c2cc1OC	none
O=C(NC1CCOc2ccccc21)c1ccc(=O)[nH]c1 (configuration not stated)	none (no result: Runt-CBFb FRET, EBV gp42 block, Runt-SMMHC FRET)
CC1(C)CC(NC(=O)C(Cl)(Cl)Cl)CC(C)(C)N1	none
CCCCN(C)C(=O)c1cccc(OC2CCN(CC(C)(C)C)CC2)c1	MEX-5 binding -31, RanGTP-Impb inh 17 (no result: Runt-CBFb FRET, EBV gp42 block, Runt-SMMHC FRET) | YIC counter inactive
O=C(c1ccco1)N1CCN(c2cc(=O)n(-c3ccc(Cl)cc3)c(=O)[nH]2)CC1	LANA-H2B inh 19, RanGTP-Impb inh 48 | YIC counter inactive
O=C(Cn1cnc2ccccc21)N/N=C/c1cccs1	none
CCOc1cc(Br)c(C=O)cc1OCC	none
COc1ccc(N2C(=O)N3[C@H](c4ccc(Br)cc4)[C@@H]4C(=O)N(C(C)(C)C)C(=O)[C@@H]4[C@]3(Cc3ccccc3)C2=O)cc1	RanGTP-Impb inh 26 (no result: Runt-CBFb FRET, EBV gp42 block, Runt-SMMHC FRET) | YIC counter inactive
COC(=O)c1ccc2c(=O)n(CCN3CCOCC3)c(SCC(=O)C(C)(C)C)nc2c1	RanGTP-Impb inh 19 | YIC counter inactive
Cc1ccc(NC(=O)CN(C)CC(=O)Nc2sc3c(c2C(N)=O)CCC3)cc1	none (no result: Runt-CBFb FRET, EBV gp42 block, Runt-SMMHC FRET)
CN(C)/C=N/c1nc2nccc(-c3cccs3)n2n1	RanGTP-Impb inh 17 | YIC counter 14
Cc1ccc(N=Cc2sc(O)c3ccccc23)cc1	none
COC(=O)C1=CN(CC2CCCO2)C=C(C(=O)OC)C1c1cccc(O)c1 (configuration not stated)	Runt-CBFb FRET 76, Runt-SMMHC FRET 87, RanGTP-Impb inh 28 | YIC counter 20
CCOc1ccc(C(=O)c2cc3ccc(O)cc3oc2=O)cc1	Runt-CBFb FRET 86, Runt-SMMHC FRET 90, RanGTP-Impb inh 53 | YIC counter 8
Cc1nn(C)cc1NC(=O)c1cc2nc(-c3ccco3)cc(C(F)(F)F)n2n1	none
N#Cc1c(N)nc2c(c1-c1ccccc1)CCC2	RanGTP-Impb inh 29 | YIC counter 9.8
COC(=O)C1=C(C)NC(C)=C(C(=O)OC)C1C(=O)OC(C)C(=O)c1ccccc1 (configuration not stated)	RanGTP-Impb inh 22 | YIC counter inactive
CN1C(=O)/C(=C2/C=Cc3ccccc3N2CCCS(=O)(=O)O)SC1=S	none
CC(=O)NS(=O)(=O)c1ccc(NC(=S)NC(=O)Cc2ccccc2)cc1	none
COc1ccc(NC(=O)COC(C)=O)cc1Cl	RanGTP-Impb inh 21 | YIC counter inactive
O=C(/C=C/c1ccccc1[N+](=O)[O-])N1CCN(c2ccc(F)cc2)CC1	RanGTP-Impb inh 24 | YIC counter inactive
CCOC(=O)c1ccc(CNC(=O)CSc2nnc(-c3ccncc3)o2)cc1	RanGTP-Impb inh 26 | YIC counter inactive
COc1ccc(NC(=O)C2COc3ccccc3O2)cc1S(=O)(=O)N1CCOCC1 (configuration not stated)	none (no result: MEX-5 binding, Runt-CBFb FRET, EBV gp42 block, Runt-SMMHC FRET, RanGTP-Impb inh)
N#CC1=C(N)OC2=C(CCc3ccccc32)C1c1ccccc1Cl (configuration not stated)	none (no result: MEX-5 binding)
O=C(Nc1cccc(F)c1)c1ccc(S(=O)(=O)NCC2CCCO2)cc1 (configuration not stated)	RanGTP-Impb inh 21 | YIC counter inactive
Cc1cc(NC(=O)CSc2nnc(CNC(=O)c3ccc(C(C)(C)C)cc3)o2)no1	none (no result: Runt-CBFb FRET, EBV gp42 block, Runt-SMMHC FRET)
Cc1cc(Cl)c(S(=O)(=O)N2CCCC2)cc1OCC(=O)NC1CCCCC1	RanGTP-Impb inh 24 | YIC counter inactive
CCOC(=O)c1c(SC)[nH]c2c(Cl)cccc2c1=O	none
Cc1cccn2c(=O)c3cc(C(=O)N(C)C)n(C)c3nc12	none
CCOC(=O)c1c(C)nc2sc(C(N)=O)c(N)c2c1-c1ccc(OC)cc1	none
COc1cccc(NC(=O)CSc2ncc(S(=O)(=O)c3ccccc3)c(=O)[nH]2)c1	RanGTP-Impb inh 30 | YIC counter inactive
Cc1nc2ccc(S(=O)(=O)NCC(=O)NCCc3ccc(Cl)cc3)cc2s1	none (no result: Runt-CBFb FRET, EBV gp42 block, Runt-SMMHC FRET)
C=CCn1c(SCc2ccc(C(=O)Nc3ccccc3)cc2)nnc1-c1ccccc1	none
CCN(C(=O)C(C)OC(=O)C1C(C(=O)OC)=C(C)NC(C)=C1C(=O)OC)c1ccccc1 (configuration not stated)	none
COC(=O)C1=CN(Cc2ccc(OC)c(OC)c2)C=C(C(=O)OC)C1c1cccc(O)c1	RanGTP-Impb inh 19 (no result: Runt-CBFb FRET, EBV gp42 block, Runt-SMMHC FRET) | YIC counter 17
O=C(O)c1ccccc1C(=O)Nc1ccc(Br)c2cccnc12	RanGTP-Impb inh 17 | YIC counter inactive
COc1cc(NC(=O)C2CC2)c(OC)cc1NC(=O)c1ccco1	RanGTP-Impb inh 19 (no result: Runt-CBFb FRET, EBV gp42 block, Runt-SMMHC FRET) | YIC counter inactive
NC(=O)c1ccccc1	none
CC(C)CCOC(=O)C[N+](C)(C)CCOC1CC2CCC1(C)C2(C)C (configuration not stated)	none
